In brackets after ≈: the same amount, converted by molar mass. Activity calls are given as the source filed them. No cut-off for these calls is given here.
Assays:
[1] = tested on: Plasmodium berghei; test: Antimalarial activity against drug-sensitive trophozoite stage of Plasmodium berghei infected in mouse assessed as increase in mean survival time up to 640 mg/kg, sc administered 72 hrs post infection; format: functional, organism-based; design: dose 640 mg/kg
[2] = tested on: Plasmodium berghei; test: Antimalarial activity against drug-sensitive trophozoite stage of Plasmodium berghei infected in mouse assessed as survival over 60 days at 320 mg/kg, sc administered 72 hrs post infection; format: functional, organism-based; design: dose 320 mg/kg
[3] = tested on: Plasmodium berghei; test: Antimalarial activity against trophozoite stage of Plasmodium berghei infected in mouse assessed as increase in mean survival time at 160 mg/kg, sc administered 72 hrs post infection; format: functional; details: route subcutaneous
[4] = tested on: Enterococcus faecalis; test: Antibacterial activity against Streptococcus faecalis MGH2 assessed as growth inhibition by gradient plate test; format: functional
In short: (§1)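 Modified gradient-plate method, in vitro. Panel: Streptococcus faecalis MGH-2, normal S. aureus UC-76, drug-resistant S. aureus S18713, E. coli Vogel, Shigella sonnei C-10.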

[5] = tested on: Staphylococcus aureus; test: Antibacterial activity against Staphylococcus aureus UC-76 assessed as growth inhibition by gradient plate test; format: functional; in short: as §1
[6] = tested on: Staphylococcus aureus; test: Antibacterial activity against drug-resistant Staphylococcus aureus S18713 assessed as growth inhibition by gradient plate test; format: functional
In short: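 In vitro test against a bacterial panel (S. faecalis MGH-2, S. aureus UC-76 and drug-resistant S18713, E. coli Vogel, Shigella sonnei C-10), run as a modified gradient plate procedure.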

[7] = tested on: Escherichia coli; test: Antibacterial activity against Escherichia coli Vogel assessed as growth inhibition by gradient plate test; format: functional; in short: as §1
[8] = tested on: Shigella sonnei; test: Antibacterial activity against Shigella sonnei C-10 assessed as growth inhibition by gradient plate test; format: functional; in short: as §1
[9] = tested on: Plasmodium gallinaceum; test: Antimalarial activity against sporozoite stage of Plasmodium gallinaceum infected in white leghorn cockerel assessed as survival over 30 days at 320 mg/kg, sc administered through peanut oil on day of infection; format: functional, organism-based; design: dose 320 mg/kg
[10] = tested on: Plasmodium gallinaceum; test: Antimalarial activity against sporozoite stage of Plasmodium gallinaceum infected in white leghorn cockerel assessed as survival over 30 days at 80 mg/kg, sc administered through peanut oil on day of infection; format: functional, organism-based; design: dose 80 mg/kg
[11] = tested on: Plasmodium gallinaceum; test: Antimalarial activity against sporozoite stage of Plasmodium gallinaceum infected in white leghorn cockerel assessed as survival over 30 days at 20 mg/kg, sc administered through peanut oil on day of infection; format: functional, organism-based; design: dose 20 mg/kg
[12] = tested on: Plasmodium gallinaceum; test: Antimalarial activity against sporozoite stage of Plasmodium gallinaceum infected in white leghorn cockerel assessed as survival over 30 days at 480 mg/kg, sc administered through peanut oil on day of infection; format: functional, organism-based; design: dose 480 mg/kg
[13] = tested on: Plasmodium gallinaceum; test: Antimalarial activity against sporozoite stage of Plasmodium gallinaceum infected in white leghorn cockerel assessed as survival over 30 days at 120 mg/kg, sc administered through peanut oil on day of infection; format: functional, organism-based; design: dose 120 mg/kg
[14] = tested on: Plasmodium gallinaceum; test: Antimalarial activity against sporozoite stage of Plasmodium gallinaceum infected in white leghorn cockerel assessed as survival over 30 days at 60 mg/kg, sc administered through peanut oil on day of infection; format: functional, organism-based; design: dose 60 mg/kg
[15] = tested on: Plasmodium gallinaceum; test: Antimalarial activity against sporozoite stage of Plasmodium gallinaceum infected in white leghorn cockerel assessed as survival over 30 days at 30 mg/kg, sc administered through peanut oil on day of infection; format: functional, organism-based; design: dose 30 mg/kg
[16] = tested on: Plasmodium gallinaceum; test: Antimalarial activity against sporozoite stage of Plasmodium gallinaceum infected in white leghorn cockerel assessed as increase in mean survival time at 7.5 mg/kg, sc administered through peanut oil on day of infection; format: functional; details: route subcutaneous
[17] = tested on: Plasmodium gallinaceum; test: Antimalarial activity against sporozoite stage of Plasmodium gallinaceum infected in white leghorn cockerel assessed as increase in mean survival time at 3.75 mg/kg, sc administered through peanut oil on day of infection; format: functional; details: route subcutaneous
[18] = tested on: Plasmodium gallinaceum; test: Antimalarial activity against sporozoite stage of Plasmodium gallinaceum infected in white leghorn cockerel assessed as survival over 30 days at 15 mg/kg, sc administered through peanut oil on day of infection; format: functional, organism-based; design: dose 15 mg/kg
[19] = tested on: Plasmodium gallinaceum; test: Antimalarial activity against sporozoite stage of Plasmodium gallinaceum infected in white leghorn cockerel assessed as survival over 30 days at 3.75 mg/kg, sc administered through peanut oil on day of infection; format: functional, organism-based; design: dose 3.75 mg/kg
[20] = tested on: Plasmodium berghei; test: Antimalarial activity against trophozoite stage of Plasmodium berghei infected in mouse assessed as increase in mean survival time at 40 mg/kg, sc administered 72 hrs post infection; format: functional; details: route subcutaneous
[21] = tested on: Plasmodium cynomolgi; test: Antimalarial activity against trophozoite stage of Plasmodium cynomolgi infected in rhesus monkey at 3.16 mg/kg, po; format: functional, organism-based; design: dose 3.16 mg/kg
In short: (§2)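 Rhesus monkey, one oral dose. Trophozoite-induced P. cynomolgi infection at 3.16 mg/kg; sporozoite-induced P. cynomolgi infection at 10 mg/kg.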

[22] = tested on: Plasmodium cynomolgi; test: Antimalarial activity against sporozoite stage of Plasmodium cynomolgi infected in rhesus monkey at 10 mg/kg; format: functional, organism-based; design: dose 10 mg/kg; in short: as §2
[23] = tested on: Plasmodium gallinaceum; test: Antimalarial activity against sporozoite stage of Plasmodium gallinaceum infected in white leghorn cockerel assessed as increase in mean survival time at 480 mg/kg, sc administered through peanut oil on day of infection; format: functional; details: route subcutaneous
[24] = tested on: Plasmodium gallinaceum; test: Antimalarial activity against sporozoite stage of Plasmodium gallinaceum infected in white leghorn cockerel assessed as increase in mean survival time at 120 mg/kg, sc administered through peanut oil on day of infection; format: functional; details: route subcutaneous
[25] = tested on: Plasmodium gallinaceum; test: Antimalarial activity against sporozoite stage of Plasmodium gallinaceum infected in white leghorn cockerel assessed as increase in mean survival time at 30 mg/kg, sc administered through peanut oil on day of infection; format: functional; details: route subcutaneous

Row | Structure (SMILES) | Activity [1] | MIC [4] [µg/mL] | MIC [5] [µg/mL] | MIC [6] [µg/mL] | MIC [7] [µg/mL] | MIC [8] [µg/mL] | also measured
1 | COc1cc(N(C)Cc2c[n+]([O-])c3nc(N)nc(N)c3n2)cc(OC)c1OC | inactive | – | – | – | – | – | –
2 | CN(Cc1c[n+]([O-])c2nc(N)nc(N)c2n1)c1ccc(Cl)cc1 | inactive | – | – | – | – | – | –
3 | COc1cc(N(C)Cc2cnc3nc(N)nc(N)c3n2)cc(OC)c1OC | – | < 0.25 | < 0.25 | < 0.25 | > 25 | > 25 | Activity [2]: Active; Survival [3]: 8.5 days
4 | CCN(Cc1cnc2nc(N)nc(N)c2n1)c1ccc(OC)cc1 | inactive | < 0.25 | < 0.25 | < 0.25 | > 25 | > 25 | Activity [9]: Active; Activity [10]: Active; Activity [11]: Active
5 | CCOC(=O)c1ccc(N(C)Cc2cnc3nc(N)nc(N)c3n2)cc1 | inactive | – | – | – | – | – | Activity [12]: Active; Activity [13]: Active; Activity [14]: Active
6 | CN(Cc1cnc2nc(N)nc(N)c2n1)c1ccc(Cl)c(Cl)c1 | inactive | < 0.25 | < 0.25 | 1.5 (≈ 4.28 µM) | > 25 | > 25 | –
7 | CN(Cc1c[n+]([O-])c2nc(N)nc(N)c2n1)c1cccc2ccccc12 | inactive | – | – | – | – | – | –
8 | Nc1nc(N)c2nc(CN3CCCc4ccccc43)cnc2n1 | – | – | – | – | – | – | Activity [12]: Active; Activity [13]: Active; Activity [14]: Active; Activity [15]: Active; Survival [16]: 2.3 days; Survival [17]: 1.3 days
9 | CN(Cc1cnc2nc(N)nc(N)c2n1)c1ccc(Cl)cc1 | inactive | < 0.25 | 1.5 (≈ 4.75 µM) | 2 (≈ 6.33 µM) | > 25 | > 25 | –
10 | CCCN(Cc1c[n+]([O-])c2nc(N)nc(N)c2n1)c1ccc(Cl)c(Cl)c1 | inactive | – | – | – | – | – | –
11 | CCN(Cc1c[n+]([O-])c2nc(N)nc(N)c2n1)c1ccc(OC)cc1 | inactive | – | – | – | – | – | –
12 | CN(C)C=O.Nc1nc(N)c2nc(CNc3ccc(Cl)c(Cl)c3)cnc2n1 | inactive | < 0.25 | < 0.25 | < 0.25 | > 25 | > 25 | –
13 | CN(Cc1c[n+]([O-])c2nc(N)nc(N)c2n1)c1ccc(Cl)c(Cl)c1 | inactive | – | – | – | – | – | –
14 | Nc1nc(N)c2nc(CNc3ccc(Cl)c(Cl)c3)c[n+]([O-])c2n1 | inactive | – | – | – | – | – | –
15 | CC(C)N(Cc1cnc2nc(N)nc(N)c2n1)c1ccc(Cl)c(Cl)c1 | inactive | < 0.25 | < 0.25 | < 0.25 | > 25 | > 25 | –
16 | CC(C)N(Cc1cnc2nc(N)nc(N)c2n1)c1ccc(Cl)cc1.CN(C)C=O | inactive | < 0.25 | < 0.25 | 1.5 | > 25 | > 25 | Activity [12]: Active; Activity [13]: Active; Activity [14]: Active; Activity [15]: Active; Activity [18]: Active; Activity [19]: Active
17 | CCN(Cc1c[n+]([O-])c2nc(N)nc(N)c2n1)c1ccc(Cl)cc1 | inactive | – | – | – | – | – | –
18 | CCN(Cc1cnc2nc(N)nc(N)c2n1)c1ccc(Cl)cc1 | inactive | < 0.25 | < 0.25 | 1.5 (≈ 4.55 µM) | > 25 | > 25 | –
19 | CN(Cc1cnc2nc(N)nc(N)c2n1)c1cccc2ccccc12 | – | < 0.25 | 1 (≈ 3.02 µM) | > 2.5 | > 25 | > 25 | Activity [2]: Active; Survival [20]: 5.4 days; Activity [21]: inactive; Activity [22]: inactive
20 | CCCN(Cc1cnc2nc(N)nc(N)c2n1)c1ccc(Cl)c(Cl)c1 | inactive | < 0.25 | < 0.25 | < 0.25 | > 25 | > 25 | Activity [12]: Active; Activity [13]: Active; Activity [14]: Active; Activity [15]: Active; Activity [19]: Active
21 | CC(C)N(Cc1c[n+]([O-])c2nc(N)nc(N)c2n1)c1ccc(Cl)cc1 | inactive | – | – | – | – | – | –
22 | CC(C)N(Cc1c[n+]([O-])c2nc(N)nc(N)c2n1)c1ccc(Cl)c(Cl)c1 | inactive | – | – | – | – | – | –
23 | CN(C)C=O.Nc1nc(N)c2nc(CN3CCCCC3c3ccccc3)cnc2n1 (configuration not stated) | – | – | – | – | – | – | Survival [23]: 0.3 days; Survival [24]: 0.2 days; Survival [25]: 0.1 days
24 | Nc1nc(N)c2nc(CN(C=O)c3ccc(Cl)c(Cl)c3)cnc2n1 | inactive | < 0.25 | 1 (≈ 2.75 µM) | 2 (≈ 5.49 µM) | > 25 | > 25 | –

— ChEMBL document CHEMBL3272334, “Folate antagonists. 10. Synthesis and antimalarial effects of 6-[[(aryl and aralkyl)amino]methyl]-2,4-pteridinediamines and -pteridinediamine 8-oxides” (1978)
